# In ChEMBL document CHEMBL1150802, “Ampicillin-resistant non-beta-lactamase-producing Haemophilus influenzae in Spain: recent emergence of clonal isolates with increased resistance to cefotaxime and cefixime” (2007):
# Assays:
# Type in all cases: functional
# Haemophilus influenzae [1] = assay: Antibacterial activity against beta-lactamase nonproducing ampicillin resistant Haemophilus influenzae group IIc isolates with acrR TTA>TGA mutation at 521 position by broth microdilution method
# Haemophilus influenzae [2] = assay: Antibacterial activity against beta-lactamase nonproducing ampicillin resistant Haemophilus influenzae isolate by broth microdilution method
# Method in brief: (§1)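 Clinical isolates were tested by broth microdilution in Haemophilus test medium following CLSI guidelines, with H. influenzae ATCC 49247 as the QC strain. β-Lactamase was detected by chromogenic nitrocefin test. ftsI was PCR-amplified and sequenced across nt 936–1640 (aa 327–540). Classes: BLNAS (no mechanism), BLNAR (ftsI substitutions), BLPAR (β-lactamase only), BLPACR (both). Agents tested were amoxicillin, amoxicillin-clavulanate (2:1), cefaclor, cefuroxime, cefotaxime and cefixime.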
# Haemophilus influenzae [3] = assay: Antibacterial activity against Haemophilus influenzae group III-like isolates with ftsI gene mutation by broth microdilution method; method in brief: as §1
# Haemophilus influenzae [4] = assay: (§2) Antibacterial activity against beta-lactamase nonproducing ampicillin resistant Haemophilus influenzae group IIa isolates with acrR aminoacid substitution mutation by broth microdilution method
# Haemophilus influenzae [5] = assay: Antibacterial activity against beta-lactamase nonproducing ampicillin susceptible Haemophilus influenzae isolate assessed as percent susceptible isolates by broth microdilution method
# Method in brief: (§3)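 Broth microdilution in Haemophilus test medium per CLSI guidelines on clinical isolates, with H. influenzae ATCC 49247 as quality-control strain; β-lactamase production detected by nitrocefin chromogenic cephalosporin test; isolates classed by β-lactamase status and ftsI (PBP 3) sequencing of amino acids 327 to 540. Agents tested: amoxicillin, amoxicillin-clavulanic acid (2:1), cefaclor, cefuroxime, cefotaxime, cefixime.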
# Haemophilus influenzae [6] = assay: Antibacterial activity against Haemophilus influenzae group IIb isolates with ftsI gene mutation by broth microdilution method; method in brief: as §1
# Haemophilus influenzae [7] = assay: Antibacterial activity against beta-lactamase nonproducing ampicillin resistant Haemophilus influenzae group IIc isolates with acrR base C insertion behind nucleotide 496 by broth microdilution method
# Haemophilus influenzae [8] = assay: Antibacterial activity against beta-lactamase producing amoxicillin-clavulanic acid-resistant Haemophilus influenzae isolate assessed as percent resistant isolates by broth microdilution method; method in brief: as §1
# Haemophilus influenzae [9] = assay: Antibacterial activity against beta-lactamase nonproducing ampicillin resistant Haemophilus influenzae isolate assessed as percent resistant isolates by broth microdilution method; method in brief: as §1
# Haemophilus influenzae [10] = assay: Antibacterial activity against beta-lactamase nonproducing ampicillin resistant Haemophilus influenzae group I isolates with acrR ATT deletion behind nucleotide 170 by broth microdilution method
# Haemophilus influenzae [11] = assay: Antibacterial activity against beta-lactamase nonproducing ampicillin resistant Haemophilus influenzae group IIc isolates with acrR aminoacid substitution mutation by broth microdilution method
# Haemophilus influenzae [12] = assay: Antibacterial activity against beta-lactamase nonproducing ampicillin resistant Haemophilus influenzae group IIb isolates with acrR mutation by broth microdilution method
# Haemophilus influenzae [13] = assay: Antibacterial activity against beta-lactamase positive ampicillin resistant Haemophilus influenzae isolate assessed as percent resistant isolates by broth microdilution method; method in brief: as §1
# Haemophilus influenzae [14] = assay: Antibacterial activity against beta-lactamase nonproducing ampicillin resistant Haemophilus influenzae group IIc isolates with acrR mutation by broth microdilution method
# Haemophilus influenzae [15] = assay: Antibacterial activity against Haemophilus influenzae group IIc isolates with ftsI gene mutation by broth microdilution method; method in brief: as §1
# Haemophilus influenzae [16] = assay: Antibacterial activity against beta-lactamase nonproducing ampicillin resistant Haemophilus influenzae group IIc isolates with acrR TTA>TGA mutation at 425 position by broth microdilution method
# Haemophilus influenzae [17] = assay: Antibacterial activity against beta-lactamase nonproducing ampicillin resistant Haemophilus influenzae group IId isolates with acrR mutation by broth microdilution method
# Haemophilus influenzae [18] = assay: Antibacterial activity against Haemophilus influenzae group IId isolates with ftsI gene mutation by broth microdilution method; method in brief: as §1
# Haemophilus influenzae [19] = assay: as §2; remark: listed apart in the source
# Haemophilus influenzae [20] = assay: Antibacterial activity against Haemophilus influenzae group I isolates with ftsI gene mutation by broth microdilution method; method in brief: as §1
# Haemophilus influenzae [21] = assay: Antibacterial activity against beta-lactamase producing amoxicillin-clavulanic acid-resistant Haemophilus influenzae isolate assessed as percent susceptible isolates by broth microdilution method; method in brief: as §3
# Haemophilus influenzae [22] = assay: Antibacterial activity against beta-lactamase nonproducing ampicillin susceptible Haemophilus influenzae isolate assessed as percent resistant isolates by broth microdilution method; method in brief: as §1
# Haemophilus influenzae [23] = assay: Antibacterial activity against beta-lactamase nonproducing ampicillin resistant Haemophilus influenzae group IIc isolates with acrR base A insertion behind nucleotide 361 by broth microdilution method
# Haemophilus influenzae [24] = assay: Antibacterial activity against beta-lactamase positive ampicillin resistant Haemophilus influenzae isolate by broth microdilution method; method in brief: as §1
# Haemophilus influenzae [25] = assay: Antibacterial activity against beta-lactamase nonproducing ampicillin resistant Haemophilus influenzae isolate assessed as percent susceptible isolates by broth microdilution method; method in brief: as §1
# Haemophilus influenzae [26] = assay: Antibacterial activity against beta-lactamase nonproducing ampicillin susceptible Haemophilus influenzae isolate by broth microdilution method; method in brief: as §1
# Haemophilus influenzae [27] = assay: Antibacterial activity against beta-lactamase nonproducing ampicillin resistant Haemophilus influenzae group IIb isolates with acrR aminoacid substitution mutation by broth microdilution method
# Haemophilus influenzae [28] = assay: Antibacterial activity against beta-lactamase producing amoxicillin-clavulanic acid-resistant Haemophilus influenzae isolate by broth microdilution method; method in brief: as §1
# Haemophilus influenzae [29] = assay: Antibacterial activity against beta-lactamase nonproducing ampicillin resistant Haemophilus influenzae group IIc isolates with acrR baseC insertion mutation by broth microdilution method
# Haemophilus influenzae [30] = assay: Antibacterial activity against Haemophilus influenzae group IIa isolates with ftsI gene mutation by broth microdilution method; method in brief: as §1
# Haemophilus influenzae [31] = assay: Antibacterial activity against beta-lactamase positive ampicillin resistant Haemophilus influenzae isolate assessed as percent susceptible isolates by broth microdilution method; method in brief: as §1
structure (smiles),measurement,setting,value
CC1(C)S[C@@H]2[C@H](NC(=O)[C@H](N)c3ccccc3)C(=O)N2[C@H]1C(=O)O [AMPICILLIN],MIC,Haemophilus influenzae [1],2 µg/mL
same,MIC50,Haemophilus influenzae [2],1 µg/mL
same,MIC90,Haemophilus influenzae [2],2 µg/mL
same,MIC50,Haemophilus influenzae [3],1 µg/mL
same,MIC90,Haemophilus influenzae [3],2 µg/mL
same,MIC,Haemophilus influenzae [4],4 µg/mL
same,Activity,Haemophilus influenzae [5],98.4%
same,MIC50,Haemophilus influenzae [6],1 µg/mL
same,MIC90,Haemophilus influenzae [6],2 µg/mL
same,MIC,Haemophilus influenzae [7],0.5 µg/mL
same,Activity,Haemophilus influenzae [8],100%
same,Activity,Haemophilus influenzae [9],50.8%
same,MIC,Haemophilus influenzae [10],2 µg/mL
same,MIC,Haemophilus influenzae [11],2 µg/mL
same,MIC,Haemophilus influenzae [12],1 µg/mL
same,Activity,Haemophilus influenzae [13],100%
same,MIC,Haemophilus influenzae [14],1 µg/mL
same,MIC50,Haemophilus influenzae [15],2 µg/mL
same,MIC90,Haemophilus influenzae [15],2 µg/mL
same,MIC,Haemophilus influenzae [16],0.5 µg/mL
same,MIC,Haemophilus influenzae [17],1 µg/mL
same,MIC,Haemophilus influenzae [18],0.5 µg/mL
same,MIC50,Haemophilus influenzae [18],0.5 µg/mL
same,MIC90,Haemophilus influenzae [18],2 µg/mL
same,MIC,Haemophilus influenzae [19],1 µg/mL
same,MIC,Haemophilus influenzae [20],0.5 µg/mL
same,MIC50,Haemophilus influenzae [20],0.5 µg/mL
same,MIC90,Haemophilus influenzae [20],2 µg/mL
same,Activity,Haemophilus influenzae [21],0%
same,Activity,Haemophilus influenzae [22],1.6%
same,MIC,Haemophilus influenzae [23],1 µg/mL
same,MIC50,Haemophilus influenzae [24],8 µg/mL
same,Activity,Haemophilus influenzae [25],49.2%
same,MIC,Haemophilus influenzae [26],≤ 0.25 µg/mL
same,MIC50,Haemophilus influenzae [26],≤ 0.25 µg/mL
same,MIC90,Haemophilus influenzae [26],0.5 µg/mL
same,MIC,Haemophilus influenzae [27],2 µg/mL
same,MIC50,Haemophilus influenzae [28],≥ 32 µg/mL
same,MIC90,Haemophilus influenzae [28],≥ 32 µg/mL
same,MIC,Haemophilus influenzae [29],2 µg/mL
same,MIC50,Haemophilus influenzae [30],2 µg/mL
same,MIC90,Haemophilus influenzae [30],4 µg/mL
N[C@@H](C(=O)N[C@@H]1C(=O)N2C(C(=O)O)=C(Cl)CS[C@H]12)c1ccccc1 [CEFACLOR ANHYDROUS],MIC50,Haemophilus influenzae [2],4 µg/mL
same,MIC50,Haemophilus influenzae [3],4 µg/mL
same,Activity,Haemophilus influenzae [31],91.1%
same,Activity,Haemophilus influenzae [5],100%
same,MIC50,Haemophilus influenzae [6],4 µg/mL
same,Activity,Haemophilus influenzae [8],24.3%
same,Activity,Haemophilus influenzae [9],12.1%
same,Activity,Haemophilus influenzae [13],8.9%
same,MIC50,Haemophilus influenzae [15],8 µg/mL
same,MIC50,Haemophilus influenzae [18],2 µg/mL
same,MIC90,Haemophilus influenzae [18],8 µg/mL
same,MIC,Haemophilus influenzae [20],2 µg/mL
same,MIC50,Haemophilus influenzae [20],2 µg/mL
same,MIC90,Haemophilus influenzae [20],8 µg/mL
same,Activity,Haemophilus influenzae [21],75.7%
same,Activity,Haemophilus influenzae [22],0%
same,MIC50,Haemophilus influenzae [24],4 µg/mL
same,MIC90,Haemophilus influenzae [24],8 µg/mL
same,Activity,Haemophilus influenzae [25],87.9%
same,MIC50,Haemophilus influenzae [26],2 µg/mL
same,MIC90,Haemophilus influenzae [26],4 µg/mL
same,MIC50,Haemophilus influenzae [28],4 µg/mL
same,MIC90,Haemophilus influenzae [28],≥ 16 µg/mL
same,MIC50,Haemophilus influenzae [30],8 µg/mL
CO/N=C(\C(=O)N[C@@H]1C(=O)N2C(C(=O)O)=C(COC(C)=O)CS[C@H]12)c1csc(N)n1 [CEFOTAXIME],MIC50,Haemophilus influenzae [2],0.06 µg/mL
same,MIC90,Haemophilus influenzae [2],0.25 µg/mL
same,MIC50,Haemophilus influenzae [3],0.5 µg/mL
same,MIC90,Haemophilus influenzae [3],4 µg/mL
same,Activity,Haemophilus influenzae [5],100%
same,MIC50,Haemophilus influenzae [6],0.06 µg/mL
same,MIC90,Haemophilus influenzae [6],0.12 µg/mL
same,Activity,Haemophilus influenzae [8],0%
same,Activity,Haemophilus influenzae [9],1%
same,Activity,Haemophilus influenzae [13],0%
same,MIC50,Haemophilus influenzae [15],0.06 µg/mL
same,MIC90,Haemophilus influenzae [15],0.12 µg/mL
same,MIC50,Haemophilus influenzae [18],0.03 µg/mL
same,MIC90,Haemophilus influenzae [18],0.12 µg/mL
same,MIC50,Haemophilus influenzae [20],0.03 µg/mL
same,MIC90,Haemophilus influenzae [20],0.12 µg/mL
same,Activity,Haemophilus influenzae [21],100%
same,Activity,Haemophilus influenzae [22],0%
same,MIC90,Haemophilus influenzae [24],0.06 µg/mL
same,Activity,Haemophilus influenzae [25],99%
same,MIC,Haemophilus influenzae [26],≤ 0.01 µg/mL
same,MIC50,Haemophilus influenzae [26],≤ 0.01 µg/mL
same,MIC90,Haemophilus influenzae [26],0.06 µg/mL
same,MIC50,Haemophilus influenzae [28],0.03 µg/mL
same,MIC90,Haemophilus influenzae [28],0.06 µg/mL
same,MIC50,Haemophilus influenzae [30],0.06 µg/mL
same,MIC90,Haemophilus influenzae [30],0.25 µg/mL
C=CC1=C(C(=O)O)N2C(=O)[C@@H](NC(=O)/C(=N\OCC(=O)O)c3csc(N)n3)[C@H]2SC1 [CEFIXIME],MIC50,Haemophilus influenzae [2],0.06 µg/mL
same,MIC90,Haemophilus influenzae [2],0.25 µg/mL
same,MIC50,Haemophilus influenzae [3],1 µg/mL
same,MIC90,Haemophilus influenzae [3],4 µg/mL
same,Activity,Haemophilus influenzae [5],100%
same,MIC50,Haemophilus influenzae [6],0.06 µg/mL
same,MIC90,Haemophilus influenzae [6],0.12 µg/mL
same,Activity,Haemophilus influenzae [8],0%
same,Activity,Haemophilus influenzae [9],1%
same,Activity,Haemophilus influenzae [13],0%
same,MIC50,Haemophilus influenzae [15],0.06 µg/mL
same,MIC90,Haemophilus influenzae [15],0.12 µg/mL
same,MIC50,Haemophilus influenzae [18],0.06 µg/mL
same,MIC90,Haemophilus influenzae [18],0.12 µg/mL
same,MIC,Haemophilus influenzae [20],0.06 µg/mL
same,MIC50,Haemophilus influenzae [20],0.06 µg/mL
same,MIC90,Haemophilus influenzae [20],0.12 µg/mL
same,Activity,Haemophilus influenzae [21],100%
same,Activity,Haemophilus influenzae [22],0%
same,MIC50,Haemophilus influenzae [24],≤ 0.01 µg/mL
same,MIC90,Haemophilus influenzae [24],0.06 µg/mL
same,Activity,Haemophilus influenzae [25],99%
same,MIC50,Haemophilus influenzae [26],0.06 µg/mL
same,MIC90,Haemophilus influenzae [26],0.06 µg/mL
same,MIC50,Haemophilus influenzae [28],0.06 µg/mL
same,MIC90,Haemophilus influenzae [28],0.12 µg/mL
same,MIC50,Haemophilus influenzae [30],0.06 µg/mL
same,MIC90,Haemophilus influenzae [30],0.25 µg/mL
CO/N=C(\C(=O)N[C@@H]1C(=O)N2C(C(=O)O)=C(COC(N)=O)CS[C@H]12)c1ccco1 [CEFUROXIME],MIC50,Haemophilus influenzae [2],2 µg/mL
same,MIC90,Haemophilus influenzae [2],4 µg/mL
same,MIC50,Haemophilus influenzae [3],4 µg/mL
same,MIC90,Haemophilus influenzae [3],8 µg/mL
same,Activity,Haemophilus influenzae [5],100%
same,MIC50,Haemophilus influenzae [6],2 µg/mL
same,MIC90,Haemophilus influenzae [6],2 µg/mL
same,Activity,Haemophilus influenzae [8],0%
same,Activity,Haemophilus influenzae [9],2%
same,Activity,Haemophilus influenzae [13],0%
same,MIC50,Haemophilus influenzae [15],2 µg/mL
same,MIC90,Haemophilus influenzae [15],2 µg/mL
same,MIC,Haemophilus influenzae [18],0.5 µg/mL
same,MIC50,Haemophilus influenzae [18],0.5 µg/mL
same,MIC90,Haemophilus influenzae [18],4 µg/mL
same,MIC,Haemophilus influenzae [20],0.5 µg/mL
same,MIC50,Haemophilus influenzae [20],0.5 µg/mL
same,MIC90,Haemophilus influenzae [20],2 µg/mL
same,Activity,Haemophilus influenzae [21],100%
same,Activity,Haemophilus influenzae [22],0%
same,MIC50,Haemophilus influenzae [24],1 µg/mL
same,MIC90,Haemophilus influenzae [24],1 µg/mL
same,Activity,Haemophilus influenzae [25],98%
same,MIC50,Haemophilus influenzae [26],0.5 µg/mL
same,MIC90,Haemophilus influenzae [26],1 µg/mL
same,MIC50,Haemophilus influenzae [28],1 µg/mL
same,MIC90,Haemophilus influenzae [28],2 µg/mL
same,MIC50,Haemophilus influenzae [30],2 µg/mL
same,MIC90,Haemophilus influenzae [30],4 µg/mL
